Measurements from ChEMBL document CHEMBL1150303, “Synthesis, in vitro antibacterial and carbonic anhydrase II inhibitory activities of N-acylsulfonamides using silica sulfuric acid as an efficient catalyst under both solvent-free and heterogeneous conditions” (2008).
≈ marks a conversion by molar mass, not a printed value.

How the values were obtained:
Format in all cases: functional
Escherichia coli = assay: Antibacterial activity against Escherichia coli isolate by conventional agar dilution method
Outline: (§1)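 Inoculum: 3–5 colonies suspended to 0.5 McFarland, then diluted 1000-fold to 1.5 · 10⁵ CFU/mL. Compounds dissolved in DMSO, diluted with water to stock, then serially doubled in Mueller–Hinton broth to 1000, 512, 256, 128, 64, 32, 16, 8, 4 and 2 in a 12-well series. Equal volumes of dilution and bacterial suspension were combined. DMSO-only medium served as solvent control. Sulfamethoxazole was the reference.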

Enterococcus faecium = assay: Antibacterial activity against Enterococcus faecium isolate by conventional agar dilution method; outline: as §1
Klebsiella pneumoniae = assay: Antibacterial activity against Klebsiella pneumoniae isolate by conventional agar dilution method; outline: as §1
Staphylococcus aureus [1] = assay: Antibacterial activity against Staphylococcus aureus isolate by conventional agar dilution method; outline: as §1
Staphylococcus aureus [2] = assay: Antibacterial activity against Staphylococcus aureus […] by conventional agar dilution method; outline: as §1
Pseudomonas aeruginosa = assay: Antibacterial activity against Pseudomonas aeruginosa ATCC 27853 by conventional agar dilution method; outline: as §1

| Compound | MIC (Escherichia coli) | MIC (Enterococcus faecium) | MIC (Klebsiella pneumoniae) | MIC (Staphylococcus aureus [1]) | MIC (Staphylococcus aureus [2]) | MIC (Pseudomonas aeruginosa) |
| --- | --- | --- | --- | --- | --- | --- |
| O=C(NS(=O)(=O)c1ccccc1)c1ccccc1 | 256 µg/mL (≈ 980 µM) | 256 µg/mL (≈ 980 µM) | 256 µg/mL (≈ 980 µM) | 500 µg/mL (≈ 1910 µM) | 256 µg/mL (≈ 980 µM) | 256 µg/mL (≈ 980 µM) |
| CCCCC(=O)NS(=O)(=O)c1ccc(C)cc1 | > 1000 µg/mL | > 1000 µg/mL | > 1000 µg/mL | > 1000 µg/mL | > 1000 µg/mL | > 1000 µg/mL |
| Cc1cc(NS(=O)(=O)c2ccc(N)cc2)no1 [SULFAMETHOXAZOLE] | 2 µg/mL (≈ 7.9 µM) | 4 µg/mL (≈ 15.8 µM) | 8 µg/mL (≈ 31.6 µM) | 4 µg/mL (≈ 15.8 µM) | 2 µg/mL (≈ 7.9 µM) | 8 µg/mL (≈ 31.6 µM) |
| CCC(=O)NS(=O)(=O)c1ccccc1 | 256 µg/mL (≈ 1200 µM) | 64 µg/mL (≈ 300 µM) | 256 µg/mL (≈ 1200 µM) | 256 µg/mL (≈ 1200 µM) | 128 µg/mL (≈ 600 µM) | 500 µg/mL (≈ 2340 µM) |
| CCCCC(=O)NS(=O)(=O)c1ccccc1 | > 1000 µg/mL | > 1000 µg/mL | > 1000 µg/mL | > 1000 µg/mL | > 1000 µg/mL | > 1000 µg/mL |
| CCC(=O)NS(=O)(=O)c1ccc(C)cc1 | 128 µg/mL (≈ 563 µM) | 64 µg/mL (≈ 282 µM) | 500 µg/mL (≈ 2200 µM) | 128 µg/mL (≈ 563 µM) | 64 µg/mL (≈ 282 µM) | 500 µg/mL (≈ 2200 µM) |

The remaining lines, values ahead:

| MIC (Escherichia coli) | MIC (Enterococcus faecium) | MIC (Klebsiella pneumoniae) | MIC (Staphylococcus aureus [1]) | MIC (Staphylococcus aureus [2]) | MIC (Pseudomonas aeruginosa) | Compound |
| --- | --- | --- | --- | --- | --- | --- |
| > 1000 µg/mL | > 1000 µg/mL | > 1000 µg/mL | > 1000 µg/mL | > 1000 µg/mL | > 1000 µg/mL | CC(=O)NS(=O)(=O)c1ccccc1 |
| 64 µg/mL (≈ 232 µM) | 128 µg/mL (≈ 465 µM) | 256 µg/mL (≈ 930 µM) | 256 µg/mL (≈ 930 µM) | 256 µg/mL (≈ 930 µM) | 256 µg/mL (≈ 930 µM) | Cc1ccc(S(=O)(=O)NC(=O)c2ccccc2)cc1 |
| 256 µg/mL (≈ 1280 µM) | 256 µg/mL (≈ 1280 µM) | 500 µg/mL (≈ 2510 µM) | 256 µg/mL (≈ 1280 µM) | 500 µg/mL (≈ 2510 µM) | 500 µg/mL (≈ 2510 µM) | CS(=O)(=O)NC(=O)c1ccccc1 |
